The test system of data set [1] is Human immunodeficiency virus 1. In words: Antiviral activity against Human immunodeficiency virus 1 infected in human 293T cells assessed as inhibition of viral replication after 48 hrs by luminescence analysis. To be noted: Human immunodeficiency virus 1, HEK-293T. In kind it is functional, organism-based. In short, it runs like this:
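Single-cycle, nonreplicative phenotypic assay against wild-type HIV-1, using virus-like particles made with an HIV-1 retroviral vector system. Compounds incubated with 293T cells and VLPs for 48 h. Inhibition quantified by luminescence and reported as IC50 (μM).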

The nature of data set [2]: Cytotoxicity against human 293T cells after 48 hrs by colorimetric analysis. To be noted: HEK-293T cells. The format is cell-based.

In general, IC50 refers to the point on the concentration scale where inhibition reaches its midpoint. Broadly, the CC50 is the concentration that lowers cell viability or growth by half. High values mean lower toxicity to the cells, low ones greater toxicity to the cells. Turning to `CCOC(=O)c1[nH]c2ccc(Cl)cc2c1C1(c2cccs2)CC1`, the IC50 in data set [1] stood at 65 nM. For the same molecule, half-maximal cytotoxicity in data set [2] (CC50 at 48 h) was put at 67.1 µM.
For `O=C(O)c1[nH]c2ccc(Cl)cc2c1C1(c2ccccc2)CC1`, in that order: 28500 nM and 92.3 µM.
With `CCOC(=O)c1[nH]c2ccc(Cl)cc2c1C1(c2ccccc2)CC1`, the IC50 in data set [1] was determined as 85 nM. The CC50 at 48 h in data set [2] was determined as 30.3 µM.
With `NC(=O)c1[nH]c2ccc(Cl)cc2c1C1(c2ccccc2)CC1`, the IC50 in data set [1] turned out to be 96 nM. The same molecule returned a CC50 at 48 h in data set [2] of 14.2 µM.
Taken in the same sequence, the figures for `CCOC(=O)c1[nH]c2ccc(Cl)cc2c1C1(C)CC1` were 2250 nM and 44.3 µM.
Taken in the same sequence, the figures for `CCOC(=O)c1[nH]c2ccc(Br)cc2c1C1(c2ccccc2)CC1` were 66 nM and 24.5 µM.
For `O=C(O)c1[nH]c2ccc(Cl)cc2c1C1(c2cccs2)CC1`, in that order: 48200 nM and 140 µM.
For `NC(=O)c1[nH]c2ccc(Cl)cc2c1C1(c2cccs2)CC1`, in data set [1], the 50% inhibitory concentration (IC50) was 121 nM. The CC50 at 48 h in data set [2] amounted to 25.6 µM.
`OCc1[nH]c2ccc(Cl)cc2c1C1(c2ccccc2)CC1`: the IC50 in data set [1] amounted to 8250 nM. This molecule had a CC50 at 48 h in data set [2] of 34.1 µM.
For `OCc1[nH]c2ccc(Cl)cc2c1C1(c2cccs2)CC1`, the 50% inhibitory concentration (IC50) in data set [1] came out at 14400 nM. Moreover, the CC50 at 48 h in data set [2] turned out to be 36.6 µM.
In the case of `Cc1ccnc2c1NC(=O)c1cccnc1N2C1CC1` [NEVIRAPINE], the IC50 in data set [1] came out at 87 nM.

The record behind these values is ChEMBL document CHEMBL2062389, “Novel Cyclopropyl-Indole Derivatives as HIV Non-Nucleoside Reverse Transcriptase Inhibitors” (ACS Med Chem Lett, 2012).
